High-throughput results deposited in PubChem by Johns Hopkins Ion Channel Center.
TRPC4 potent: allosterically enhances the mouse TRPC4 cation channel. HEK293 TRPC4beta/mu-opioid, DAMGO EC20, Fluo-4 Ca2+ flux; stronger effect = higher value. B-score at 10 µM. 310,000 compounds, 0.42% hits. AID 2227;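 active = B-score of calcium response area above 5 SD of library B-scores, with initial fluorescence ratio within 5 SD of library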;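 also: B-score of integrated fluorescence ratio over time as area under calcium response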
TRPC6 act: activates the mouse TRPC6 cation channel | HEK293-TRPC6 membrane potential dye fluorescence; stronger effect = higher value | B-score at 10 µM | 310,000 compounds, 0.13% hits | AID 2550;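 active = B-score of the integrated fluorescence ratio above library mean plus 3 SD, and starting fluorescence ratio within library mean plus 5 SD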;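 also: higher score means more depolarization so channel activation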
Target sequence (Q61143 whole entry, looked up): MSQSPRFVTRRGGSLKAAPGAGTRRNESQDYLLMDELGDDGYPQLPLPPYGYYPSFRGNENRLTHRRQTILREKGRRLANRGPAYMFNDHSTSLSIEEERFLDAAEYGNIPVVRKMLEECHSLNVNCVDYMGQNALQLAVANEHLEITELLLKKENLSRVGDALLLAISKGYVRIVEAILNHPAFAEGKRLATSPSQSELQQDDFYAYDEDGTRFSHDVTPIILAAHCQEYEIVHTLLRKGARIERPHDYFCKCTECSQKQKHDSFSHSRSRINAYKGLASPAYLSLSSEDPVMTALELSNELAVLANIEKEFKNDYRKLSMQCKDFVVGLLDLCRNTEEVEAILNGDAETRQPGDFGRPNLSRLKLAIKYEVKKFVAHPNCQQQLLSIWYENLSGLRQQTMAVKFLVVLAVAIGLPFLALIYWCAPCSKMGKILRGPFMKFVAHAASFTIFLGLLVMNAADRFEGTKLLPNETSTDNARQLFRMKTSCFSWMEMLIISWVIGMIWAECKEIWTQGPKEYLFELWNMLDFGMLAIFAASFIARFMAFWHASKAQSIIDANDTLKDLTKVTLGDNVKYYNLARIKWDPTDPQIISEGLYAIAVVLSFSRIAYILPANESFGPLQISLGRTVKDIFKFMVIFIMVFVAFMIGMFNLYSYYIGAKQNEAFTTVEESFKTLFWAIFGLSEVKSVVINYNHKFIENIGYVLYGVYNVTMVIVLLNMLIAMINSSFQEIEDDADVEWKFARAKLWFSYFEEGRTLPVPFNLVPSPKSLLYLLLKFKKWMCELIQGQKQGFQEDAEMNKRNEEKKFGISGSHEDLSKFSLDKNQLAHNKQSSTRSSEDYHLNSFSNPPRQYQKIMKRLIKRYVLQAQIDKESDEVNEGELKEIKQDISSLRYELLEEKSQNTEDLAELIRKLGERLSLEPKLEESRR
TRPC4 act: TRPC4 (mouse) channel activation | 310,000 compounds, 0.49% hits | B-score at 10 µM | Q9QUQ5 | HEK293 TRPC4beta/mu-opioid, Fluo4 calcium fluorescence; stronger effect = higher value;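 active = B-score above 5 SD of library B-scores, and initial fluorescence ratio not above library mean plus 5 SD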;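 also: positive B-score marks a calcium rise read as TRPC4 activation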
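System: HEK293 cells stably co-expressing mouse TRPC4beta and mu-opioid receptor; Schedule: Fluo4 dye loading 45 min at room temperature, 110 s recording; Detection: Fluo4 fluorescence, kinetic; Evaluation: B-scored integrated calcium fluorescence ratio; Controls: buffer (low) and maximal DAMGO (high).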
TRPC4 inh: blocks the mouse TRPC4 cation channel; AID 2247; 300,000 compounds, 0.39% hits; HEK293 TRPC4beta/mu-opioid, DAMGO-evoked Fluo4 calcium flux; stronger effect = lower value; B-score at 10 µM;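 active = B-score over 3 SD under the library average, no early fluorescence shift, positive overall ratio signal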
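Assay system: HEK293 cells with stable TRPC4beta plus mu-opioid receptor expression. Dosing: single dose. Measured by: Fluo4 Ca2+ flux fluorescence. Also added: DAMGO in two steps, submaximal then maximal. Read-out: B score from integrated Fluo4 fluorescence ratio.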
TRPC6 inhibitor: blocks the mouse TRPC6 cation channel. AID 2553. HEK293-TRPC6, membrane potential dye, ACh-evoked depolarization; stronger effect = lower value. Q61143. 310,000 compounds, 1.1% hits. B-score at 10 µM;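 active = B-score under library mean minus 3 SD, initial fluorescence not abnormally high, positive integrated signal ratio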;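 also: B-score derived from integrated fluorescence ratio over the kinetic read; more negative B-score means stronger inhibition of depolarization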
TRPC4 spec 2: second selectivity test of TRPC6 inhibitors: effect on mouse TRPC4 | shares compounds with TRPC6 inhibitor | HEK293 TRPC4/MOR, membrane potential dye fluorescence; channel activated by saturating DAMGO dose | inhibition, % at 10 µM | 920 compounds, 42% hits | AID 2776;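 active = compounds whose fluorescence signal differed from control wells by over 3 SD, either direction, in both duplicate plates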
TRPC4 spec: mouse TRPC4 off-target activity of TRPC6 inhibitors; HEK293 TRPC4/mu-opioid, membrane potential fluorescence; AID 2777; 920 compounds, 61% hits; shares compounds with TRPC6 inhibitor; activity change, negative = inhibition, % at 10 µM;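 active = rise or fall in signal beyond 3 SD of buffer-only wells in both replicate plates, either sign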;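 also: integrated kinetic ratio of fluorescence range over baseline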
HEK293 MPD ctr 2-1: parental HEK293 nonspecific activity of TRPC6 inhibitors, second screen; signal change vs control, % at 10 µM; 920 compounds, 31% hits; shares compounds with TRPC6 inhibitor; parental HEK293 membrane potential dye fluorescence; maximal acetylcholine challenge after compound addition;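 active = membrane potential signal moving either way by over 3 SD of the maximum-effect control, in both duplicate plates, meaning non-specific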
HEK293 MPD ctr-1: parental HEK293 nonspecific activity of TRPC6 inhibitors; shares compounds with TRPC6 inhibitor; parental HEK293 membrane potential dye fluorescence; membrane potential signal change, % at 10 µM; 920 compounds, 60% hits; AID 2780;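 active = membrane potential signal shifting up or down by more than 3 SD of buffer-only wells, on both duplicate plates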
HEK293 MPD ctr-2: parental HEK293 nonspecific activity of TRPC6 modulators. shares compounds with TRPC6 inhibitor. membrane potential dye fluorescence. membrane potential signal change, % at 10 µM. 2,400 compounds, 51% hits;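 active = membrane potential signal moves up or down beyond 5 SD from buffer-only wells, on both duplicate plates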
HEK293 MPD ctr 2-2: second counter-screen for TRPC6 modulators: effect in parental HEK293 cells. shares compounds with TRPC6 inhibitor. membrane potential dye fluorescence; after compound, maximal acetylcholine stimulation. inhibition, % at 10 µM. 2,400 compounds, 14% hits. AID 488926;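 active = membrane potential signal drops by more than 5 SD from the mean control signal, in both duplicate plates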;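 also: plate controls were acetylcholine ECmax control wells for no effect and buffer only wells for full effect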
TRPC4/MOR mod: mouse TRPC4 off-target activity of TRPC6 modulators; 2,400 compounds, 69% hits; AID 488927; HEK293 TRPC4/mu-opioid, membrane potential fluorescence; percent change from control (negative = decrease, positive = increase), % at 10 µM; shares compounds with TRPC6 inhibitor;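 active = membrane potential signal moved up or down beyond 5 SD of buffer control wells, in both duplicate plates, actives on both sides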;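 also: plate controls were assay buffer wells for no effect and DAMGO maximal-effect wells for full effect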
TRPC4/MOR inh 2: second selectivity test of TRPC6 modulators against mouse TRPC4. 2,400 compounds, 55% hits. shares compounds with TRPC6 inhibitor. HEK293 TRPC4/mu-opioid, membrane potential dye fluorescence; stimulated with maximal-effect DAMGO. inhibition, % at 10 µM. AID 488928;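 active = drop in membrane potential signal beyond 5 SD of the control wells in both duplicate plates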;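 also: TRPC4 counter screen for TRPC6 hits run under conditions tuned for TRPC6 not TRPC4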
TRPC6 inh conf: mouse TRPC6 inhibitor confirmation; shares compounds with TRPC6 inhibitor; HEK293-TRPC6, membrane potential dye, ACh-evoked depolarization; 3,300 compounds, 43% hits; inhibition, % at 10 µM;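 active = fluorescence ratio falls more than 5 SD below the full-stimulation control mean, in both duplicate runs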;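 also: integrated fluorescence ratio of peak minus minimum over baseline after agonist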
TRPC6 act conf: confirmation of mouse TRPC6 activators; HEK293-TRPC6 membrane potential dye fluorescence, FDSS; activation, % at 10 µM; shares compounds with TRPC6 inhibitor; 2,800 compounds, 11% hits;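 active = ratio signal rise beyond 5 SD above unstimulated control wells' mean, seen in both duplicate runs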;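 also: plate controls were buffer EC0 wells for no effect and acetylcholine ECmax response for full effect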
Numbers without * were called inactive; i = inactive; . = no result shown. Hits are enriched below; roughly 2.3% of the tested compounds scored in any of these assays.

SMILES	TRPC4 potent	TRPC6 act	TRPC4 act	TRPC4 inh	TRPC6 inhibitor	HEK293 MPD ctr-2	HEK293 MPD ctr 2-2	TRPC4/MOR mod	TRPC4/MOR inh 2	TRPC6 inh conf	TRPC6 act conf	others
CN1CCN(c2ccccc2/C=C2/C(=O)Nc3ccccc32)CC1	i	i	i	i	-5*	120%*	i	46%*	72%*	i	.
CC(=O)Nc1ccc(S(=O)(=O)N2CCCN(S(=O)(=O)c3ccc(C)cc3)CC2)cc1	i	i	i	i	-7.4*	.	.	.	.	i	i	TRPC4 spec 2=i;TRPC4 spec=i;HEK293 MPD ctr 2-1=i;HEK293 MPD ctr-1=i
Cn1nc(C(C)(C)C)c([N+](=O)[O-])c1C(=O)NC1CCCCC1	i	i	i	i	i	.	.	.	.	.	.
O=C(Nc1ccc(C(=O)N2CCCCC2)cc1)Nc1cccc(Cl)c1	i	i	i	i	i	.	.	.	.	.	.
CC(C)C[C@@H](COc1ccccc1)N1CCN(CCc2ccccc2)CCC1=O	i	i	i	.	i	.	.	.	.	.	.
OC(CNCc1ccccc1)(c1ccc(F)cc1)c1ccc(F)cc1	i	i	i	i	-5.3*	160%*	i	36%*	56%*	i	.
CC(=O)c1cccc(Nc2cc(C)nc3ccc(C)cc23)c1	i	i	i	i	-6.6*	.	.	.	.	i	i	TRPC4 spec 2=66%*;TRPC4 spec=-22%*;HEK293 MPD ctr 2-1=14%*;HEK293 MPD ctr-1=-260%*
N=c1c(C(=O)NCc2ccco2)cc2c(=O)n3ccccc3nc2n1Cc1ccccc1	i	i	i	i	-7.1*	i	i	-40%*	46%*	i	i
COc1ccc(/C=C2\SC(=O)N(CC(=O)NC3CCS(=O)(=O)C3)C2=O)cc1 (centres undefined)	i	i	i	i	i	.	.	.	.	.	.
C(=N\n1cnnc1)/c1ccc2ncccc2c1	i	i	i	i	-7.7*	-280%*	i	-37%*	50%*	i	i
CCCCn1nnnc1NCc1cccc(OC)c1OC	i	i	i	i	i	.	.	.	.	.	.
Cc1cc(F)ccc1S(=O)(=O)N1CCCOC1CNC(=O)C(=O)NC1CC1 (centres undefined)	i	i	i	i	i	.	.	.	.	.	.
CCN1CCN(c2c(Cl)cccc2NC(=O)c2ccc3nsnc3c2)CC1	19*	i	63*	i	-9.6*	-206%*	i	-36%*	64%*	48%*	i
O=C(N/C(=C/c1cccc([N+](=O)[O-])c1)C(=O)N1CCOCC1)c1ccc(Br)cc1	i	i	i	i	i	.	.	.	.	.	.
O=C(CC1Nc2cccc3cccc(c23)NC1=O)Nc1ccc(F)cc1 (centres undefined)	i	i	i	i	-5*	i	i	-11%*	40%*	i	i
Cn1c2c(c(=O)n(C)c1=O)C(C(F)(F)F)(C(F)(F)F)N=C(c1ccc(Cl)cc1)N2	i	i	i	i	-7.9*	.	.	.	.	101%*	i	TRPC4 spec 2=76%*;TRPC4 spec=20%*;HEK293 MPD ctr 2-1=i;HEK293 MPD ctr-1=11%*
Cc1ccccc1-n1nc(C(=O)c2cccs2)cc(-c2nc3ccccc3[nH]2)c1=N	i	i	i	i	-11*	.	.	.	.	i	i	TRPC4 spec 2=66%*;TRPC4 spec=-9.6%*;HEK293 MPD ctr 2-1=i;HEK293 MPD ctr-1=i
O=c1cc(-c2ccccc2)oc2ccc(O)cc12	i	i	i	i	i	.	.	.	.	.	.
CC(C)(C)SCCNC(=O)COc1ccc(Cl)cc1	i	i	i	i	-5.3*	i	i	i	i	i	.
CN(C)CCN(C(=O)c1ccc2c(c1)CCCC2)c1nc2cc3c(cc2s1)OCCO3	i	i	i	i	i	.	.	.	.	.	.
COCCn1c(SCC(=O)N2CCOCC2)nc2ccccc2c1=O	i	i	i	i	i	.	.	.	.	.	.
COc1cc(/C=C2/C(=O)N(c3ccc(Br)cc3)N=C2C)cc(OC)c1OC	i	i	i	i	-5.4*	i	i	i	i	i	i
Cc1cc(N2CCN(C)CC2)nc2ccc(NC(=O)CCC(=O)N3CCN(c4ccc([N+](=O)[O-])cc4)CC3)cc12	i	12*	i	i	i	237%*	i	44%*	i	i	84%*
COc1ccc(Nc2ccc(S(=O)(=O)N3CCCCC3)cc2[N+](=O)[O-])cc1	26*	i	i	i	-5.3*	i	i	i	i	i	i
Cc1ccc(-n2ncc(C(=O)N3CCN(C(=O)c4ccco4)CC3)c2-n2cccc2)cc1	i	i	i	i	-5.3*	i	i	9.0%*	i	59%*	.
O=C1CCC(c2ccccc2)(C2CCN(Cc3ccccc3)CC2)C(=O)N1 (centres undefined)	i	i	i	i	-6.3*	96%*	84%*	20%*	35%*	74%*	.
OCCCN=c1cc(-c2ccccc2)oc2ccc(Cl)cc12	i	i	i	i	-7.3*	.	.	.	.	77%*	i	TRPC4 spec 2=68%*;TRPC4 spec=-19%*;HEK293 MPD ctr 2-1=i;HEK293 MPD ctr-1=-386%*
